Compounds with a hit are over-represented: about 2.2% of the library has one in this group of screens.
SUMO Mot1 rescue: yeast Mot1-301 growth rescue at high temperature, primary screen, SUMOylation pathway inhibitor project, S. cerevisiae, ATP luminescence, 38.5C; AID 2716, 2010; 320,000 tested, 1% active; growth rescue, % at 18.8 µM; S. cerevisiae Mot1-301 growth rescue; percent above DMSO median, 100 means doubled;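 active = every valid replicate shows activation above 250% relative to neutral control wells; inactive = the rest, any valid replicate at or below 250%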;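 also: OY570 slx delta 5 strain wells were the positive control but not used for scaling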
rRNA inh HTS: reduced GFP signal of wild-type E. coli, primary screen, bacterial rRNA inhibitor project, GFP/RFP fluorescence, OD600, single point. E. coli WT GFP vs humanized-ribosome RFP mutants, 24 h; hits give low values; DMSO median 0, no signal -100. GFP signal change (wild-type ribosome), % (no concentration beside the values). 350,000 tested, 1.6% active;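 active = significant combined selectivity score with lowered wild-type GFP, culture density cut under 30%, mutant RFP and density less affected; inactive = any of these conditions unmet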
PglD DTNB: C. jejuni PglD acetyltransferase inhibitors, primary screen, biochemical, DTNB colorimetric, single point. 360,000 tested, 0.098% active. purified PglD enzyme, DTNB colorimetric CoA detection. inhibition, % at 12.5 µM; in the data active = inhibition above about 16%, passing the limit was not always enough; inconclusive = no clear call, values can overlap the other calls
Yeast superoxide: reduction of superoxide in aged yeast, primary screen, HTS | S. cerevisiae aged cells, superoxide DHE fluorescence; hits give low values | 330,000 tested, 0.18% active | superoxide response (% of plate mean), % at 10 µM | AID 2690, 2010;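 active = superoxide response under a set limit, about three screen SD below normal, cut at about 65% in these data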;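 also: yeast aged for seven days with compound at 30 °C before DHE staining; 100% = average MFI of all compound-treated wells on the plate with controls excluded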
Cneo AK release: Cryptococcus neoformans cell lysis inducers, primary screen, AK release luminescence, single concentration. C. neoformans lysis, adenylate kinase release luminescence, 4 h; normalised: neutral wells 0, clomiphene wells 100. lysis activity, % at 15 µM. 360,000 tested, 0.2% active. AID 651654, 2012;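 active = mean lysis activity across replicates of at least 80%, whatever share of replicates individually reach that level; inactive = mean lysis activity below 80%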
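read-out = cell lysis signal | test system = log-phase Cryptococcus neoformans yeast cells | input = cells at 5 × 10^6 per mL | medium = fresh YPD growth medium | signal = luminescent adenylate kinase detection reagent | timing = 4 h at 37 °C static, read 1 h later | dosing = single dose | controls = Clomiphene as positive lysis control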
HepG2 cytotox: cytotoxicity in HepG2 cells, dose response, cytotoxicity control, cell-based, CellTiter-Glo luminescence, cherry-pick, set 4 | shares compounds with rRNA inh HTS | HepG2 viability, ATP luminescence, 72 h | AID 743480, 2014 | activity change, negative = cytotoxicity, unspecified at 26 µM | 30 tested, under 10 active;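 active = compounds whose fitted half-maximal signal-loss concentration is at most twice their highest valid dose; inconclusive = flat curve with 30 to 70% signal loss, or poor fit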
AID977621: growth inhibition of wild-type GFP E. coli, dose response, H69 mutant RFP, cherry-pick; activity change, negative = inhibition at 50 µM; 1,900 tested, under 10 active; E. coli wild-type GFP strain growth, fluorescence, 24 h; shares compounds with rRNA inh HTS;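 active = Wild-type ribosome reporter drop at least double the humanized mutant ribosome reporter drop, growth loss under a set limit; inconclusive = no clear call, values can overlap the other calls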;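 also: wild-type GFP and H69 mutant RFP strains grown together 50/50 in each well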
AID977628: E. coli growth inhibition, wild-type GFP versus h24 humanized RFP strain, dose response, h24 mutant RFP vs wild-type GFP, cherry-pick; 1,900 tested, under 10 active; activity change, negative = inhibition at 50 µM; shares compounds with rRNA inh HTS; E. coli WT GFP strain growth, fluorescence, 24 h;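 active = compound lowering the normal-ribosome reporter at least twice as much as the humanized-ribosome reporter, growth loss under a set limit; inconclusive = no clear call, values can overlap the other calls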;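 also: wild-type GFP and h24 humanized RFP strains co-cultured 1 to 1 per well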
* = called active by the depositor; ? = inconclusive; · = not tested or not shown.

SMILES	SUMO Mot1 rescue	rRNA inh HTS	PglD DTNB	Yeast superoxide	Cneo AK release	AID977621	AID977628	others
COc1ccc(-c2ccc3ccccc3n2)cc1OC	9.7	-34.2*	·	106.9	·	·	?
COc1ccc(-c2csc3ncn(-c4ccc(C)cc4)c(=O)c23)cc1OC	-8.9	-22.7*	-6.4	120.7	0.0	?	·
COCC(=O)Nc1ccc2c(c1)C(=O)N(C)C[C@H](OC)[C@@H](C)CN(Cc1cncnc1)[C@@H](C)CO2	·	-0.4	-0.2	·	-6.6	·	·
Cc1cccc(-c2ccc([C@@H]3[C@@H](CO)N4CCCCN(S(=O)(=O)c5ccccc5C)C[C@H]34)cc2)c1	·	-30.2	-1.5	·	0.2	-4.98	-4.32
S=c1nc(-c2cccc(Br)c2)[nH][nH]1	14.0	-20.2*	-1.2	93.0	1.6	-7.43	-8.15
COc1ccc2c3c(n(C)c2c1)[C@H](CO)N(C)CC31CCN(S(=O)(=O)c2cn(C)cn2)CC1	·	-3.0	·	·	·	·	·
Cc1cccc(S(=O)(=O)N2CCCCN3[C@H](CO)[C@@H](c4ccc(C#CC(C)C)cc4)[C@H]3C2)c1	·	-29.1	11.4	·	0.9	·	·
CN(C)C(=O)C[C@@H]1C=C[C@H](NC(=O)NC2CCCCC2)[C@H](CO)O1	·	-1.1	0.7	·	0.8	·	·
C[C@@H]1CCCCO[C@H](CN(C)CC2CCCCC2)[C@@H](C)CN([C@H](C)CO)C(=O)c2cc(NS(=O)(=O)c3ccccc3)ccc2O1	·	0.6	0.9	·	-1.2	·	·
O=C(c1ccc2c(c1)CCN2S(=O)(=O)c1ccccc1)N1CCN(c2ccccc2)CC1	23.2	-25.5*	-1.9	102.0	6.3	·	?
O=C(Nc1ccc(F)cc1)N[C@@H]1CC[C@@H](CCn2cc(C3(O)CCCC3)nn2)O[C@@H]1CO	·	-0.9	2.4	·	1.4	·	·
COc1cccc(NC(=O)c2ccc(C(=O)c3ccccc3)o2)c1	26.0	-33.1*	-1.5	89.3	-2.6	-14.5	·
CC(=O)c1ccc(NC(=O)c2noc(C(C)C)c2[N+](=O)[O-])cc1	38.3	2.3	·	92.6	·	·	·
O=S(=O)(NCc1ccc2c(c1)OCO2)c1ccc2c(c1)oc1ccccc12	-13.6	-19.2*	0.5	101.0	-1.3	-17.3	·
COc1cccc(C(=O)N2C[C@H]3[C@@H](c4ccccc42)[C@H](CO)N3C(C)=O)c1	·	2.7	4.0	·	-4.2	·	·
CN1C(=O)c2cc(NC(=O)C3CC3)ccc2OC[C@@H]2O[C@@H](CC(=O)NCc3ccccc3F)CC[C@H]21	·	2.5	·	·	·	·	·
O=C(CSc1ccccc1)NCCCc1ccccc1	-10.9	-23.1*	-3.2	86.7	0.7	-5.57	?
CCn1nc(C)c(Br)c1-c1nc(CS(=O)(=O)c2ccsc2)no1	221.4	-34.2*	0.2	92.2	-1.7	-11.4	?
COc1ccc(-n2c(COc3cccc(C)c3)n[nH]c2=S)cc1	4.2	-20.3*	-0.9	95.3	2.3	-6.47	0.601
O=C(O)CC1(CC(=O)Nc2ccc3sccc3c2)CCCCC1	31.8	-25.6*	-1.9	132.8	-0.3	5.89	-11.5
Cc1ccccc1OCc1nc2ccccc2n1C	-3.0	-27.2*	0.3	85.1	-1.6	·	-0.211
C[C@H]1CN([C@@H](C)CO)C(=O)c2cccc(N(C)C)c2O[C@H]1CN(C)C(=O)Nc1ccc2c(c1)OCO2	·	-1.6	0.5	·	7.2	·	·
CCOC(=O)C1CCN(C(=O)c2cccs2)CC1	-7.9	-4.1	·	102.8	·	·	·
O=C(O)C1(Nc2ccc([N+](=O)[O-])cc2[N+](=O)[O-])CCCC1	·	-16.1*	·	·	·	-17	-9.39
Cc1cccc(-c2noc(-c3ccccc3C(=O)NCc3ccco3)n2)c1	-17.4	-33.3*	-13.1	103.3	-4.0	-17.2	-14.2
SMILES	SUMO Mot1 rescue	rRNA inh HTS	PglD DTNB	Yeast superoxide	Cneo AK release	AID977621	AID977628	others
S=C(NCCN1CCCCC1)Nc1ccccc1	165.1	13.2	·	102.2	·	·	·
O=C1[C@H](Cc2ccc(C(F)(F)F)cc2)CCn2cc(nn2)COC[C@H]2CCCCN12	·	-3.0	·	·	·	·	·
Cc1cccc(CN2C(=O)c3ccccc3Sc3ccc(C(=O)NCCN4CCOCC4)cc32)c1	-11.3	-47.4*	·	83.9	·	-21.6	·
CCC(CC)C(=O)Nc1nnc(SCC(=O)NC2CC2)s1	2.2	3.6	-1.2	93.4	-1.6	·	·
C[C@H](CO)N1C[C@H](C)[C@H](CN(C)Cc2ccc3c(c2)OCO3)Oc2ccc(NC(=O)CCC(F)(F)F)cc2C1=O	·	3.0	1.5	·	1.9	·	·
COc1ccc(C(=O)c2c(C)oc3ccc(O)cc23)cc1	9.5	-21.6*	8.9	80.2	1.7	-17.5	·
CC1(Cc2ccc(C(F)(F)F)nc2)C(=O)Nc2cc(-c3ccccc3Cl)ccc21 (stereo not given)	·	-0.5	-0.6	·	-1.8	·	·
C[C@@H]1CCn2cc(nn2)COC[C@@H](c2ccccc2)NC1=O	·	1.1	·	·	·	·	·
COc1ccc(C2CC(=O)Oc3cc(C)c(Cl)cc32)cc1 (stereo not given)	·	-43.5	-1.2	103.7	-0.5	·	·
COC(=O)C[C@@H]1C[C@@H]2c3cc(NC(=O)C4CCC4)ccc3O[C@@H]2[C@H](CO)O1	·	2.8	-1.7	·	-11.3	·	·
CNC(=O)c1cc(C(=O)c2ccc(C(F)(F)F)cc2F)c[nH]1	5.5	-25.0*	·	94.2	·	-7	?
Cc1nn(S(=O)(=O)c2ccc(Cl)cc2)c(C)c1Sc1ccc([N+](=O)[O-])cc1	-20.3	-27.9*	-2.8	65.5	-3.1	-2.62	·
S=C(Nc1ccccc1Cl)N1CCCCCC1	4.7	6.9	·	79.6	·	·	·
Cc1ccccc1S(=O)(=O)N1C[C@H]2CON(C)[C@H]2C[C@H]1c1cccc(-c2ccc(C#N)cc2)c1	·	-18.4*	1.3	·	-0.3	?	·

High-throughput results deposited in PubChem BioAssay by several laboratories.
